Experimental data: PubChem BioAssay AID463073 (The Scripps Research Institute Molecular Screening Center, 2010)
About 10 (0.5%) of roughly 2,000 compounds were called active.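 Rule for the calls: active = inhibition above 30%; inactive = the rest.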 The sample as a whole holds a higher share of actives than the screen did. Residues, ends and D or L forms follow the SMILES beside them. *: point of attachment. Boc = CC(C)(C)OC(=O)*

Biological target: Protein-arginine deiminase type-4 (Homo sapiens) (UniProt Q9UM07)
Sequence (Q9UM07 whole entry, looked up): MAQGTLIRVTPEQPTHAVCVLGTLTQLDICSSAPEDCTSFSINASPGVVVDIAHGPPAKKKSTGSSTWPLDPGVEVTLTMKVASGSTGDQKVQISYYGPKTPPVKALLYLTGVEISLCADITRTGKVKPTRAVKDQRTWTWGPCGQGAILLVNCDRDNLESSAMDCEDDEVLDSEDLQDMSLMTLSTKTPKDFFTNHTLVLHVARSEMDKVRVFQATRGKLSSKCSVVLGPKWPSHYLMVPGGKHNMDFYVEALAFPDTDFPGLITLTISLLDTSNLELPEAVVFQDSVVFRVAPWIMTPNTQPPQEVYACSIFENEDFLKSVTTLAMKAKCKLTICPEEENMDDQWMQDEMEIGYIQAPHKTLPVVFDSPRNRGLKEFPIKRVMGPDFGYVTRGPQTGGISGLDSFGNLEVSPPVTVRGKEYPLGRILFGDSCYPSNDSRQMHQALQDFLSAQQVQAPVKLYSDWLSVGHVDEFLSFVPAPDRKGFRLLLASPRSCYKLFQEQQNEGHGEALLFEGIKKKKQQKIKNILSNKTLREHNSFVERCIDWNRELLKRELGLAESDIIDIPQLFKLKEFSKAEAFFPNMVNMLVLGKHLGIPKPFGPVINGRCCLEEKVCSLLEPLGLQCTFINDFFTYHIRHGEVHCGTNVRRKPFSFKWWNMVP
Experiment: blockers of protein arginine deiminase 4 – biochemical, fluorescence polarization, primary screen (AID 463073);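 note: 0% = PAD4 with DMSO and 100% = wells lacking PAD4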
Conditions: recombinant PAD4, RFA probe fluorescence polarization; at 5 µM; stronger effect = higher value
How it was run: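 System: recombinant PAD4. Amount: PAD4 at 2 µM in dispensed buffer, before additions. Doses: single 5 µM final compound concentration. Timing: 30 min 25 °C preincubation, 5 h 37 °C labeling. Benchmarks: wells lacking PAD4 as full-inhibition control. Repeats: single well per compound. Measured by: FP, ex 525 nm, em 598 nm.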

inhibition, inactive:
Clc1ccc2c(c1)[C@H]1OCC[C@H]1[C@@H](c1ccco1)N2 1.39%
CN1CCCN=C1COC(=O)C(O)(c1ccccc1)C1CCCCC1 (stereo unspecified) -4.01%
Cn1c(=O)[nH]c2nnc(-c3ccc(Cl)c(Cl)c3)nc2c1=O 4.18%
CCOC(=O)C1C(=O)OC(C)(C)C1C(C)C(=O)c1ccc(C)cc1 (stereo unspecified) -0.2%
CN1C(=O)C(O)(CC(=O)c2ccccc2O)c2cc(Br)ccc21 (stereo unspecified) -1.81%
COc1ccc(C(=O)Nc2nc3ccccc3c(=O)[nH]2)cc1 0.21%
CC(C)NS(=O)(=O)c1ccc(OCC(=O)Nc2cccc(F)c2)cc1 2.86%
COc1ccc(NS(=O)(=O)c2ccc(N)cc2)nn1 0.73%
COC(=O)c1[nH]c2ccccc2c1NC(=O)CN1CCN(C/C=C/c2ccccc2)CC1 0.97%
O=c1oc2c(CN3CCCCC3)c(O)ccc2c2c1CCCCC2 -1.21%
OCC(O)CN1CCN(c2ccccc2)CC1 (stereo unspecified) -2.45%
Cc1ccsc1/C=C/C1=NCCCN1C 1.68%
COc1ccc(O)c(C(=O)/C=C/c2cc3ccccc3o2)c1 0.93%
COc1ccc(-c2nc(C)c(C(C)=O)n2O)cc1OC 2.19%
CCOc1cccc(N2C(=O)CC(N(CCc3ccc(OC)c(OC)c3)C(=O)CC)C2=O)c1 (stereo unspecified) 4.11%
COc1ccc(OC)c(S(=O)(=O)N2CCCc3ccccc32)c1 1.48%
Cc1ccccc1-c1nn(-c2ccc(F)cc2F)cc1CNCCN(C)C -4.06%
COc1cc(CNCCc2ccccc2F)ccc1OCC(=O)N1CCCCC1 -1.57%
CC(C)C(=O)Nc1c(O)c2ccccc2[nH]c1=O -3.74%
COc1ccc2c(c1OC)C(=O)OC2C1c2c(cc3c(c2OC)OCO3)CCN1C (stereo unspecified) 7.1%
CC(C)CC(NC(=O)C1CCCN1C(=O)OC(C)(C)C)C(=O)NCC(N)=O (stereo not drawn) (Boc-Pro-Leu-Gly-NH2; configuration not given here) 0.39%
CC(=O)Oc1ccc(C2OC(=O)c3ccccc3N2C(C)=O)cc1 (stereo unspecified) 4.61%
COc1ccc(CN2CCCC(C(=O)c3ccc(Cl)cc3)C2)cc1Cn1cccn1 (stereo unspecified) -0.23%
COC(=O)c1ccc(CC(=O)c2ccc(O)cc2O)o1 4.18%
CC(OC(=O)c1cc(=O)[nH]c2ccccc12)C(=O)c1ccccc1 (stereo unspecified) -0.79%
COc1ccc(N2CCN(C(=S)NCc3ccccc3)CC2)cc1 -1.38%
CCCCNC(=O)NS(=O)(=O)c1ccc(C)cc1 5.34%
CS(=O)(=O)c1cccc(C(=O)Oc2ccccc2)c1 5.29%
CCNC(=O)c1sc2cc(C)ccc2c1Cl 0.99%
CC1(C)Cc2ccccc2C(C(Cc2ccccc2)C(N)=O)=N1 (stereo unspecified) 1.19%
O=C(NCCc1nc2ccccc2[nH]1)c1cccc(Br)c1 2.09%
CCNCCC(CCC(C)C)c1ccc2c(c1)OCO2 (stereo unspecified) 2.15%
CC(=O)c1cc2c(cc1NC(=O)c1ccco1)OCCO2 -1.18%
CC1(C)CC(C(CC(=O)N2CCCC2)Cc2ccccc2)CCO1 (stereo unspecified) -1.3%
CCCCC/C=C\C[C@H](O)/C=C/c1cccc(C[C@H](O)CCCCO)n1 4.29%
C/C(=N\NC(=O)c1ccccc1[N+](=O)[O-])c1ccc(Br)s1 -5.19%
COc1cccc(OC)c1C(=O)NCCSC1CCCCC1 -2.94%
CCOC(=O)C(Cc1cc(C(C)=O)ccc1OC(C)C)C(=O)OCC 2.78%
COc1ccc(NC(=O)CC2C(=O)N(C)C(=S)N2Cc2ccncc2)cc1 (stereo unspecified) -3.53%
COc1ccc(CC(=O)NCC2(c3ccc(OC)c(OC)c3)CCOCC2)cc1 2.08%
CC(NC(=O)OCc1ccccc1)C(=O)N1CC(O)CC1C(=O)O (stereo unspecified) 6.64%
CC(=O)N1CC23C=CC(CC2CC12CCCCCC2)O3 (stereo unspecified) 0.84%
C=CCc1cccc2cc(C(=O)Nc3ccc(CC(=O)O)cc3)c(=O)oc12 -4.46%
CC(=O)OC1c2c(ccc3ccc(=O)oc23)OC(C)(C)C1OC(=O)CC(C)C (stereo unspecified) 3.34%
CC12CCC(C(=O)Nc3ccccc3Br)(C/C1=N\O)C2(C)C (stereo unspecified) 2.8%
NC[C@H]1O[C@H](O[C@H]2[C@H](O)[C@@H](O[C@H]3O[C@H](CO)[C@@H](O)[C@H](N)[C@H]3O)[C@H](N)C[C@@H]2N)[C@H](N)C[C@@H]1O 0.78%
Cc1coc2cc3oc(=O)c(CCC(=O)O)c(C)c3cc12 1.74%
CCOc1ncnc2c1[nH]c1ccccc12 1.88%
COC(=O)c1[nH]c2ccc(F)cc2c1NC(=O)C1=COCCO1 6.4%
C[N+](C)(C)CCCC(=O)c1ccc2c(c1)OCO2 3.91%
Nc1nnc(CSCc2ccc(Cl)cc2Cl)s1 3.81%
Cc1nc(C2CC(=O)OC23CCCCC3)cs1 (stereo unspecified) -0.47%
CCOc1ccc(N2C(=O)CC(NCCNc3ccc([N+](=O)[O-])cn3)C2=O)cc1 (stereo unspecified) 9.78%
CC(C)OC(=O)C1C2C=CC3(CN(CC4CCCO4)C(=O)C13)O2 (stereo unspecified) 3.74%
Cc1cc(C)c(NC(=O)NC(=O)C(Cl)(Cl)Cl)c(C)c1 -2.27%
CC(C)CN1CCN(Cc2ccc3ncccc3c2)CC1CCO (stereo unspecified) 5.67%
